Measurements taken from ChEMBL document CHEMBL1155796, “Lupane-type triterpenoids from Microtropis fokienensis and Perrottetia arisanensis and the apoptotic effect of 28-hydroxy-3-oxo-lup-20(29)-en-30-al” (J Nat Prod, 2008).
In brackets after ≈: the same amount, converted by molar mass. Activity calls are given as the source filed them. The rule behind the calls is not given here.

What was measured:
HepG2 = test: Cytotoxicity against human HepG2 cells by MTT assay; format: functional, cell-based
Summary of the method: (§1)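 Freshly trypsinized cells were seeded at 5000-10 000 per well, and compounds were added from DMSO stocks and left for 3 days. Attached cells were then given MTT ([…], 1 h) and dissolved in DMSO, with absorbance read at 550 nm.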

MCF7 = test: Cytotoxicity against human MCF7 cells by MTT assay; format: functional, cell-based; summary of the method: as §1
MDA-MB-231 = test: Cytotoxicity against human MDA-MB-231 cells by MTT assay; format: functional, cell-based; summary of the method: as §1
HL-60 [1] = test: Cytotoxicity against human HL60 cells by MTT assay; format: functional, cell-based; summary of the method: as §1
A549 = test: Cytotoxicity against human A549 cells by MTT assay; format: functional, cell-based; summary of the method: as §1
[2] = Cytotoxicity against human Hep3B cells by MTT assay; format: functional, cell-based, Hep 3B2; summary of the method: as §1
B16 = test: Cytotoxicity against mouse B16 cells; format: functional, cell-based
Ca9-22 = test: Cytotoxicity against human sCa9-22 cells by MTT assay; format: functional, cell-based; summary of the method: as §1
HL-60 [3] = test: Cell cycle arrest in human HL60 cells assessed as accumulation at G0/G1 cells at 5 ug/ml after 24 hrs; format: functional
Summary of the method: (§2)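 Treated and control HL60 cells harvested, washed in cold PBS, fixed in 70% ethanol and held at 4 °C. […] DNA content read by flow cytometry. Fractions in sub-G1, G0/G1, S and G2/M assigned by cell-cycle modelling software.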

HL-60 [4] = test: Cell cycle arrest in human HL60 cells assessed as accumulation at G0/G1 cells at 2.5 ug/ml after 24 hrs; format: functional; summary of the method: as §2
HL-60 [5] = test: Cell cycle arrest in human HL60 cells assessed as accumulation at G2 cells at 5 ug/ml after 24 hrs; format: functional; summary of the method: as §2
HL-60 [6] = test: Cell cycle arrest in human HL60 cells assessed as accumulation at G2 cells at 2.5 ug/ml after 24 hrs; format: functional; summary of the method: as §2
HL-60 [7] = test: Induction of apoptosis in human HL60 cells assessed as PARP cleavage by Western blotting; format: functional, cell-based
Summary of the method: (§3)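 Lysate cleared at 20000g, 30 min, 4 °C and protein measured by BCA. 50 µg resolved on 12% SDS-PAGE, blotted to PVDF and probed for PARP, Bax and Bcl-2, with β-tubulin as loading control.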

HL-60 [8] = test: Induction of apoptosis in human HL60 cells assessed as increase in Bax protein level by Western blotting; format: functional, cell-based; summary of the method: as §3
HL-60 [9] = test: Cell cycle arrest in human HL60 cells assessed as accumulation at S cells at 0.625 ug/ml after 24 hrs by flow cytometry; format: functional; summary of the method: as §2
HL-60 [10] = test: Cell cycle arrest in human HL60 cells assessed as accumulation at G2 cells at 0.625 ug/ml after 24 hrs by flow cytometry; format: functional; summary of the method: as §2
HL-60 [11] = test: Cell cycle arrest in human HL60 cells assessed as accumulation at S cells at 2.5 ug/ml after 24 hrs; format: functional; summary of the method: as §2
HL-60 [12] = test: Induction of apoptosis in human HL60 cells assessed as effect on Bcl2 protein level by Western blotting; format: functional, cell-based; summary of the method: as §3
HL-60 [13] = test: Cell cycle arrest in human HL60 cells assessed as accumulation at S cells at 1.250 ug/ml after 24 hrs; format: functional; summary of the method: as §2
HL-60 [14] = test: Cell cycle arrest in human HL60 cells assessed as accumulation at subG1 cells at 0.625 ug/ml after 24 hrs by flow cytometry; format: functional; summary of the method: as §2
HL-60 [15] = test: Cell cycle arrest in human HL60 cells assessed as accumulation at subG1 cells at 5 ug/ml after 24 hrs; format: functional; summary of the method: as §2
HL-60 [16] = test: Cell cycle arrest in human HL60 cells assessed as accumulation at S cells at 5 ug/ml after 24 hrs; format: functional; summary of the method: as §2
HL-60 [17] = test: Cell cycle arrest in human HL60 cells assessed as accumulation at subG1 cells at 2.5 ug/ml after 24 hrs; format: functional; summary of the method: as §2
HL-60 [18] = test: Cell cycle arrest in human HL60 cells assessed as accumulation at subG1 cells at 1.250 ug/ml after 24 hrs; format: functional; summary of the method: as §2
HL-60 [19] = test: Cell cycle arrest in human HL60 cells assessed as accumulation at G0/G1 cells at 0.625 ug/ml after 24 hrs by flow cytometry; format: functional; summary of the method: as §2
HL-60 [20] = test: Cell cycle arrest in human HL60 cells assessed as accumulation at G0/G1 cells at 1.250 ug/ml after 24 hrs; format: functional; summary of the method: as §2
HL-60 [21] = test: Cell cycle arrest in human HL60 cells assessed as accumulation at G2 cells at 1.250 ug/ml after 24 hrs; format: functional; summary of the method: as §2

For `C=C(C)[C@@H]1CC[C@]2(C(=O)O)CC[C@]3(C)[C@H](CC[C@@H]4[C@@]5(C)CC[C@@H](O)C(C)(C)[C@@H]5CC[C@]43C)[C@@H]12` [EPIBETULINIC ACID], the IC50 (HepG2) was 9.3 µg/mL (≈ 20.4 µM), the IC50 (MCF7) was 9.7 µg/mL (≈ 21.2 µM) and the IC50 (MDA-MB-231) was 9.2 µg/mL (≈ 20.1 µM). It also gave an IC50 (HL-60 [1]) of 2.3 µg/mL (≈ 5.04 µM), an IC50 (A549) of 9.7 µg/mL (≈ 21.2 µM) and an IC50 [2] of 8.1 µg/mL (≈ 17.7 µM).
Work on `C=C(C)[C@@H]1CC[C@]2(C(=O)O)CC[C@]3(C)[C@H](CC[C@@H]4[C@@]5(C)CC[C@H](O)C(C)(C)[C@@H]5CC[C@]43C)[C@@H]12` [BETULINIC ACID] yielded an IC50 (HepG2) of 3.1 µg/mL (≈ 6.79 µM), an IC50 (MCF7) of 4 µg/mL (≈ 8.76 µM) and an IC50 (MDA-MB-231) of 3.5 µg/mL (≈ 7.66 µM). For the same compound, the IC50 (HL-60 [1]) was 2 µg/mL (≈ 4.38 µM), the IC50 (B16) was 5 µg/mL (≈ 10.9 µM) and the IC50 (A549) was 2.8 µg/mL (≈ 6.13 µM). It also gave an IC50 (Ca9-22) greater than 20 µg/mL and an IC50 [2] of 1.7 µg/mL (≈ 3.72 µM).
Work on `COc1cccc2c1C(=O)c1c(O)c3c(c(O)c1C2=O)C[C@@](O)(C(=O)CO)C[C@@H]3O[C@H]1C[C@H](N)[C@H](O)[C@H](C)O1` [DOXORUBICIN] yielded an IC50 (HepG2) of 0.17 µg/mL (≈ 0.313 µM), an IC50 (MCF7) of 0.32 µg/mL (≈ 0.589 µM) and an IC50 (MDA-MB-231) of 0.15 µg/mL (≈ 0.276 µM). The IC50 (HL-60 [1]) was 0.003 µg/mL (≈ 0.00552 µM), the IC50 (Ca9-22) was 0.09 µg/mL (≈ 0.166 µM) and the IC50 [2] was 0.27 µg/mL (≈ 0.497 µM).
`C=C(C)[C@@H]1CC[C@]2(CO)CC[C@]3(C)[C@H](CC[C@@H]4[C@@]5(C)CC[C@@H](O)C(C)(C)[C@@H]5CC[C@]43C)[C@@H]12` [3-EPI-BETULIN] showed an IC50 (HepG2) of 6.7 µg/mL (≈ 15.1 µM), an IC50 (MCF7) of 16 µg/mL (≈ 36.1 µM) and an IC50 (MDA-MB-231) greater than 20 µg/mL. For the same compound, the IC50 (HL-60 [1]) was 1.7 µg/mL (≈ 3.84 µM), the IC50 (A549) was 15.7 µg/mL (≈ 35.5 µM) and the IC50 (Ca9-22) was greater than 20 µg/mL. It also gave an IC50 [2] of 9.3 µg/mL (≈ 21 µM).
In the case of `C=C(CO)[C@@H]1CC[C@]2(C)CC[C@]3(C)[C@H](CC[C@@H]4[C@@]5(C)CCC(=O)C(C)(C)[C@@H]5CC[C@]43C)[C@@H]12`, the IC50 (B16) is reported as 9.2 µg/mL (≈ 20.9 µM).
`C=C(C=O)[C@@H]1CC[C@]2(CO)CC[C@]3(C)[C@H](CC[C@@H]4[C@@]5(C)CCC(=O)C(C)(C)[C@@H]5CC[C@]43C)[C@@H]12` showed an Activity (HL-60 [3]) of 14.6%, an IC50 (HepG2) of 12.6 µg/mL (≈ 27.7 µM) and an Activity (HL-60 [4]) of 56%. For the same compound, the Activity (HL-60 [5]) was 7.8%, the Activity (HL-60 [6]) was 11.5% and the Activity (HL-60 [7]) was “Active”. The Activity (HL-60 [8]) was “Active”, the Activity (HL-60 [9]) was 30.3% and the IC50 (MCF7) was 2.9 µg/mL (≈ 6.38 µM). For the same compound, the Activity (HL-60 [10]) was 13.9%, the Activity (HL-60 [11]) was 22.3% and the Activity (HL-60 [12]) was “inactive”. For the same compound, the Activity (HL-60 [13]) was 30.5%, the IC50 (MDA-MB-231) was 7.9 µg/mL (≈ 17.4 µM) and the Activity (HL-60 [14]) was 1.6%. It also gave an Activity (HL-60 [15]) of 57.8%, an Activity (HL-60 [16]) of 19.8% and an Activity (HL-60 [17]) of 10.2%. It also gave an Activity (HL-60 [18]) of 2.8%, an IC50 (HL-60 [1]) of 1.6 µg/mL (≈ 3.52 µM) and an IC50 (A549) of 16.4 µg/mL (≈ 36.1 µM). For the same compound, the IC50 (Ca9-22) was 1.4 µg/mL (≈ 3.08 µM), the Activity (HL-60 [19]) was 54.2% and the Activity (HL-60 [20]) was 55.5%. The IC50 [2] was 4.7 µg/mL (≈ 10.3 µM) and the Activity (HL-60 [21]) was 11.2%.
